Each structure is given as a SMILES string.

For the assay, the system named is human FXa. Put plainly: In vitro neutralization of anti-FXa activity by protamine. Type of assay: biochemical. The conditions noted are these: sample at 25 x IC50, protamine 0 to 90 μg/ml. The method, boiled down:
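Human plasma is combined with a fixed test-compound stock set per construct and protamine chloride in PBS (0 to 90 μg/ml solutions), then held 5 min at room temperature. The mixture then goes into the chromogenic anti-FXa assay: human FXa for 4 min at room temperature, S-2765 substrate, and A405 read continuously for 5 min.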

With `CO[C@H]1O[C@H](COS(=O)(=O)O)[C@@H](O[C@@H]2O[C@@H](C(=O)O)[C@@H](O[C@H]3O[C@H](COS(=O)(=O)O)[C@@H](O[C@@H]4O[C@H](C(=O)O)[C@@H](O[C@H]5O[C@H](COS(=O)(=O)O)[C@@H](O)[C@H](O)[C@H]5NS(=O)(=O)O)[C@H](O)[C@H]4O)[C@H](OS(=O)(=O)O)[C@H]3NS(=O)(=O)O)[C@H](O)[C@H]2OS(=O)(=O)O)[C@H](O)[C@H]1NS(=O)(=O)O` [Fondaparinux], the “neutralization of anti-FXa activity by protamine in vitro” value is listed as “completely insensitive”.

These data come from PMC6231235 (Science translational medicine, 2017).
